Experimental data taken from the M2OR odorant receptor database.

Tests used:
Settings in all cases: stereoisomer not certain
[1] = target: T1, OR51D1 (Homo sapiens) (UniProt Q8NGF3)
T1 sequence (whole entry): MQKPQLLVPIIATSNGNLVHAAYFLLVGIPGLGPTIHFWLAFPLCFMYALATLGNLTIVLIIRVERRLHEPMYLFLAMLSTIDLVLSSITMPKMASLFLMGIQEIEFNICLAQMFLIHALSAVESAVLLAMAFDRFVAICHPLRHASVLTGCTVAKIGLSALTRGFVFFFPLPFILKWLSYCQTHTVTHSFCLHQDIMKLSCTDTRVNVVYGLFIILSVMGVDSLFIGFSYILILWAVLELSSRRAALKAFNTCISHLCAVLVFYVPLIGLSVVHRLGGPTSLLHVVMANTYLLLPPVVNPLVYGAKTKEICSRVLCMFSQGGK
In short: (§1)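 Values were gathered from published papers (main text and supplementary material), with extra details requested from the original authors when needed, and checked for typos and inconsistencies. Each receptor–molecule pair is called responsive (active) if the original authors judged the measured signal statistically different from baseline, and non-responsive (inactive) otherwise. Assay methods varied by source, often transient mammalian cell-line luciferase assays. Recorded details include cell line, G-protein, co-transfected protein and tags.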

[2] = target: T2, OR51E1 (Homo sapiens) (UniProt Q8TCB6)
T2 sequence (whole entry): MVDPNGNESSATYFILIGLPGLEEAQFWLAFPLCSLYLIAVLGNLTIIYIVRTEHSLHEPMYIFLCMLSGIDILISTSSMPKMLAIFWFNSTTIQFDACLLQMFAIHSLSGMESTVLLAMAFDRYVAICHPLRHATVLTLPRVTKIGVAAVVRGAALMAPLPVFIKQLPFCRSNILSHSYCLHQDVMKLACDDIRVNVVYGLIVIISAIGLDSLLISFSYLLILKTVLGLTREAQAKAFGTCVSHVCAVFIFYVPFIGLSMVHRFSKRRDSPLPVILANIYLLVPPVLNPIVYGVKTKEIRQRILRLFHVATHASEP
In short: as §1

[3] = target: T3, OR51E2 (Homo sapiens) (UniProt Q9H255)
T3 sequence (whole entry): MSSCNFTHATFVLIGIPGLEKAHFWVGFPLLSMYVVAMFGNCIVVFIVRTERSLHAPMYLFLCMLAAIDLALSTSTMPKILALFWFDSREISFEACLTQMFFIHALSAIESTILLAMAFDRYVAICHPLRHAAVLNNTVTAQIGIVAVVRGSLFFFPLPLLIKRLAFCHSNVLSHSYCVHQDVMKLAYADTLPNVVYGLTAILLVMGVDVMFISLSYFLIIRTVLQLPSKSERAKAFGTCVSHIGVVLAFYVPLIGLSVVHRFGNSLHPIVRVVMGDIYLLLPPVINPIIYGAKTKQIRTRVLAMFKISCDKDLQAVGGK
In short: as §1

[4] = target: T4, OR51F1 (Homo sapiens) (UniProt A6NGY5)
T4 sequence (whole entry): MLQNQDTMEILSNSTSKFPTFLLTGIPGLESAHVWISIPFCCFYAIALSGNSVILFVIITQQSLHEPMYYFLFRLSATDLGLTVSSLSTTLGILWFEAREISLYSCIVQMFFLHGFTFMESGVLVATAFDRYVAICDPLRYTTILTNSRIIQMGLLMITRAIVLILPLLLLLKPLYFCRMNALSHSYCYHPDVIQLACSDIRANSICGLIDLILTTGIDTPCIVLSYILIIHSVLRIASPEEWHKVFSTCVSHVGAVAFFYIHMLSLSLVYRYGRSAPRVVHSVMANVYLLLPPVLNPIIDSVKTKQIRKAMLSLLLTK
In short: as §1

[5] = target: T5, OR51F2 (Homo sapiens) (UniProt Q8NH61)
T5 sequence (whole entry): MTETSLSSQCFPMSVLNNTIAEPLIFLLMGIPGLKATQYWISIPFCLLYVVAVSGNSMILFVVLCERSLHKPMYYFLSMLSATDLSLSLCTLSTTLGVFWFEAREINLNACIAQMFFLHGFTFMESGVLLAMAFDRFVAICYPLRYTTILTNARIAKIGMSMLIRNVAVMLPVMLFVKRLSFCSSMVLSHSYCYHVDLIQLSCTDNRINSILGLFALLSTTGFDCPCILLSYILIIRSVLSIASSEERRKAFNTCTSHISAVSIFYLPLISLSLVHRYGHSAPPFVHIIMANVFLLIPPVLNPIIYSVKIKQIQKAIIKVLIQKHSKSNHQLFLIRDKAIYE
In short: as §1

[6] = target: T6, OR51G1 (Homo sapiens) (UniProt Q8NGK1)
T6 sequence (whole entry): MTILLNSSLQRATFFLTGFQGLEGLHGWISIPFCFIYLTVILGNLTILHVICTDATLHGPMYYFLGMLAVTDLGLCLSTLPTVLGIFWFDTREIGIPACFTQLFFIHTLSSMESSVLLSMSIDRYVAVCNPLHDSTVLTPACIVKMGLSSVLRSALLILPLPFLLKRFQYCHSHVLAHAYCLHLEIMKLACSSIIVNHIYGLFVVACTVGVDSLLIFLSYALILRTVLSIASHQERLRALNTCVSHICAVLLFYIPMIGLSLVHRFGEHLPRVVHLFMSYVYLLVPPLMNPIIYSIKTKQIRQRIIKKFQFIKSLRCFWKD
In short: as §1

[7] = target: T7, OR51G2 (Homo sapiens) (UniProt Q8NGK0)
T7 sequence (whole entry): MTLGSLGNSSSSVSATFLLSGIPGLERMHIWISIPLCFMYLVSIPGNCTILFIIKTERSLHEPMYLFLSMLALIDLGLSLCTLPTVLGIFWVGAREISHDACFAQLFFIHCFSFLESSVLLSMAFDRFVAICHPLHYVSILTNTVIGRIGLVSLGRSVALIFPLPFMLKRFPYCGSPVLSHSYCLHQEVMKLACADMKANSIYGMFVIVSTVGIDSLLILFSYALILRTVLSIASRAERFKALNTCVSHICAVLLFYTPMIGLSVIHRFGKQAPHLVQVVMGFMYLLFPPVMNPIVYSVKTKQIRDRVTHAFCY
In short: as §1

[8] = target: T8, OR51I1 (Homo sapiens) (UniProt Q9H343)
T8 sequence (whole entry): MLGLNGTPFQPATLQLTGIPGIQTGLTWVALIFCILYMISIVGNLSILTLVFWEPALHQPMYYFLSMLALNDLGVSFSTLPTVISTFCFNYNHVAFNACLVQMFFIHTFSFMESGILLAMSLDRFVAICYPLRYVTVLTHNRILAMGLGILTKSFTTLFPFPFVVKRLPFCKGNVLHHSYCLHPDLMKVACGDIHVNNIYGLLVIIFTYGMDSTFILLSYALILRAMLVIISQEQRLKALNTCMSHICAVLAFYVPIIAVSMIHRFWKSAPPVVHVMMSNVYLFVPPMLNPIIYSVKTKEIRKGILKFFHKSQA
In short: as §1

[9] = target: OR51H1 (Homo sapiens) (UniProt Q8NH63)
In short: as §1

[10] = target: T9, OR51E1 (Homo sapiens) (UniProt Q8TCB6); remark: listed apart in the source
T9 sequence (whole entry): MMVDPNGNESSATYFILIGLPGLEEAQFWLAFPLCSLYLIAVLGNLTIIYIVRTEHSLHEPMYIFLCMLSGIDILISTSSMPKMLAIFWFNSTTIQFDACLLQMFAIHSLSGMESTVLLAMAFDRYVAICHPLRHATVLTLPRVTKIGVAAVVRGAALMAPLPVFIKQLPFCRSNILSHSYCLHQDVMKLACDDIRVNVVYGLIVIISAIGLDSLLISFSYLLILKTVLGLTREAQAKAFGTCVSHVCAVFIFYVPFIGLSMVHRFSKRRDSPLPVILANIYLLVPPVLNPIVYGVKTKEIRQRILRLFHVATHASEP
In short: as §1

Measured: odorant receptor agonist call

OR51H1 (Homo sapiens), sequence (Q8NH63 whole entry): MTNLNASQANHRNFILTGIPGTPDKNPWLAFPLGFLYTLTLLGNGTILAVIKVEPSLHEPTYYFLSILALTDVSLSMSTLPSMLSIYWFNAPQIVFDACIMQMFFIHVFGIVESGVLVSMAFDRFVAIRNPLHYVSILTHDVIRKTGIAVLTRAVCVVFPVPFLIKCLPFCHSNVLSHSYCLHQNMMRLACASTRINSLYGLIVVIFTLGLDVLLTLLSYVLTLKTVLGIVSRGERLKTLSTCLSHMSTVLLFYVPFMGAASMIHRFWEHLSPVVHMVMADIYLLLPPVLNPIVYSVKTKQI

CCCCCC1CCCC(=O)O1 (stereo unspecified)
not listed: [9] | [10]
inactive: all other assays above

CCCCOC(=O)C(C)OC(=O)CCC (stereo unspecified)
active: [2]
inactive: [3]

CC(=O)c1c(C)c([N+](=O)[O-])c(C(C)(C)C)c([N+](=O)[O-])c1C
not listed: [2] | [10]
inactive: all other assays above

CCCCCCCCCO
inactive: [2] | [3]

CC(CO)CS (stereo unspecified)
not listed: [9] | [10]
inactive: all other assays above

CCCCCCCCCCCCCCCC(=O)[O-].[H+]
inactive: [2]

C=C(C)C1CCC(C)C(=O)C1 (stereo unspecified)
inactive: [2] | [3]

CCCC(=O)C(C)=O
inactive: [2] | [3]

CCC(C)CC(=O)O (stereo unspecified)
active: [2]

CCCCCCCCCCCC(=O)O
inactive: [2]

CCCCCCC(C)=O
inactive: [2] | [3]

c1ccccc1
inactive: [2] | [3]

CCCCC(S)C(C)CO (stereo unspecified)
not listed: [9] | [10]
inactive: all other assays above

CC1=C(O)C(=O)C(C)O1 (stereo unspecified)
not listed: [2] | [4] | [9]
inactive: all other assays above

Cc1cnc(C)c(C)n1
not listed: [2] | [4] | [9]
inactive: all other assays above

CCCCCCCCCCCCCC(=O)O
inactive: [2]

O=C(c1ccccc1)c1ccccc1
inactive: [2] | [3]

CCC1OC(C)=C(O)C1=O (stereo unspecified)
not listed: [2] | [4] | [9]
inactive: all other assays above

CCCC(C)C(=O)O (stereo unspecified)
active: [2]

CCCC(S)CCOC(C)=O (stereo unspecified)
not listed: [2] | [4] | [9]
inactive: all other assays above

CCC(S)C(C)CO (stereo unspecified)
not listed: [9] | [10]
inactive: all other assays above

CCC1OC(=O)C(O)=C1C (stereo unspecified)
not listed: [2] | [4] | [9]
inactive: all other assays above

C=CCOC(=O)CCCCCC
inactive: [2] | [3]

O=C([O-])c1ccccc1.[H+]
inactive: [2]

CCCCCC(=O)C(C)C(C)=O (stereo unspecified)
not listed: [9] | [10]
inactive: all other assays above

CC1=NC(C)C(C)S1 (stereo unspecified)
not listed: [2] | [4] | [9]
inactive: all other assays above

CC1=C(O)C(=O)OC1C (stereo unspecified)
not listed: [2] | [4] | [9]
inactive: all other assays above

O=C([O-])CC(O)(CC(=O)O)C(=O)[O-].[H+].[H+]
inactive: [2]

CC(C)=CCCC(C)CCO (stereo unspecified)
inactive: [2] | [3]

CCCCCCC=CCCC=O
not listed: [9] | [10]
inactive: all other assays above

CC1CCCCCCCCCCCCC(=O)C1 (stereo unspecified)
not listed: [2] | [10]
inactive: all other assays above

CCCCCC(=O)CC
inactive: [2] | [3]

CCCCCC(S)C(C)CO (stereo unspecified)
not listed: [9] | [10]
inactive: all other assays above

COc1cc(C(=O)O)ccc1O
inactive: [2] | [3]

CCC(C(=O)O)c1ccccc1 (stereo unspecified)
inactive: [2] | [3]

CC(=O)OCc1ccccc1
inactive: [2] | [3]

O=c1ccc2ccccc2o1
inactive: [2] | [3]

CCOC(=O)C(C)C
inactive: [2] | [3]

CCCCCCCCCC(=O)[O-].[H+]
inactive: [2] | [3]

CCC(=O)C(=O)CC
inactive: [2] | [3]

CC(=O)C=CC1=C(C)CCCC1(C)C
inactive: [3]

CCCCCCCCCCO
inactive: [2] | [3]

CCCCCCCO
inactive: [2] | [3]

CCCCCCCCC(=O)O
active: [2]
inactive: [3]

CCCCCCOC(C)=O
inactive: [2] | [3]

CCCCC(=O)O
inactive: [3]

CCCCCCC(=O)[O-].[H+]
inactive: [2] | [3]

CCCCCO
inactive: [2] | [3]

CCCCCC=O
inactive: [2] | [3]

CC(C)=CCCC(C)=CCO
inactive: [2] | [3]

O=C1Cc2ccccc2O1
inactive: [2] | [3]

CC(=O)OCC=C(C)C
inactive: [2] | [3]

CC(=O)Oc1ccccc1
inactive: [2] | [3]

O=C1CCOc2ccccc21
inactive: [2] | [3]

CCC(=O)O
active: [3]
inactive: [2]

CCCC(C)=O
inactive: [2] | [3]

CC12CCC(CC1=O)C2(C)C (stereo unspecified)
inactive: [2] | [3]

CCCCCCO
inactive: [2] | [3]

CCCCCOC(=O)CCCCC
inactive: [2] | [3]

CCCCC(C)=O
inactive: [2] | [3]

CCCCCCCC(C)=O
inactive: [2] | [3]

CCCCCC1=C(C)CCC1=O
inactive: [2] | [3]

CCCCCCCCS
inactive: [2] | [3]

CCCCOC=O
inactive: [2] | [3]

CCCCC(=O)CC
inactive: [2] | [3]

CCCCCCCCCS
inactive: [2] | [3]

CCCCCCCCO
inactive: [2] | [3]

CCCCCCCC(=O)[O-].[H+]
inactive: [2] | [3]
